Experimental data published in ChEMBL document CHEMBL1122494, “New selenium-75 labeled radiopharmaceuticals: selenonium analogues of dopamine” (J Med Chem, 1983).

Columns and labels:
Type in all cases: ADME, organism-based
Rattus norvegicus [1] = assay: Distribution of Se-75 activity in Heart of female Sprague-Dawley Rat 60 min after iv administration of compound; details: in vivo, 1 h
Outline: (§1)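 Female Sprague-Dawley rats (100-300 g), five per group, got [75Se]selenonium salt by lateral tail vein: 0.2 mL saline with 5-6 μCi. Groups were killed by cardioectomy under chloroform anesthesia at the set times. The organ was taken intact, rinsed with saline, blotted, weighed and gamma counted. Values are % injected dose/g, mean and SEM of five.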

Rattus norvegicus [2] = assay: Distribution of Se-75 activity in blood of female Sprague-Dawley Rat 5 min after iv administration of compound; details: in vivo
Outline: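 Female Sprague-Dawley rats (100-300 g) got 5-6 μCi of [75Se]selenonium salt in 0.2 mL saline via lateral tail vein. Groups of five were anesthetized with chloroform at set times and killed by cardioectomy. Tissues were rinsed, blotted and weighed, then gamma-counted. Values are % injected dose per gram, mean and SEM of five.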

Rattus norvegicus [3] = assay: Distribution of Se-75 activity in Liver of female Sprague-Dawley Rat 15 min after iv administration of compound; details: in vivo, 0.25 h
Outline: (§2)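 Female Sprague-Dawley rats (100-300 g), five per group, got [75Se]selenonium salt in 0.2 mL saline (5-6 μCi) by lateral tail vein. They were killed by cardioectomy under chloroform anesthesia at the stated time. A sample of the large organ was weighed and gamma counted, and counts were converted to % injected dose/g. Values are mean and SEM of five.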

Rattus norvegicus [4] = assay: Distribution of Se-75 activity in blood of female Sprague-Dawley Rat 120 min after iv administration compound; details: in vivo, 2 h
Outline: (§3)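 Tail-vein injection of 5-6 μCi [75Se]selenonium salt in 0.2 mL saline into female Sprague-Dawley rats (100-300 g), five per group. Rats were killed by cardioectomy under chloroform anesthesia at the time point. Radioactivity was gamma counted and expressed as % injected dose/g, mean and SEM of five.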

Rattus norvegicus [5] = assay: Tissue radioactivity ratio in adrenal to Liver 240 min after Intravenous Injection in rats; details: in vivo, 4 h
Outline: (§4)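 Same rat biodistribution: female Sprague-Dawley rats (100-300 g), 5-6 μCi [75Se]selenonium salt in 0.2 mL saline iv by tail vein, five per time point, killed by cardioectomy under chloroform. Ratios are tissue-to-tissue quotients of gamma-counted % injected dose per gram in each organ (adrenal, heart, kidney, liver, blood).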

Rattus norvegicus [6] = assay: Tissue radioactivity ratio in adrenal to blood 15 min after Intravenous Injection in rats; details: other tissue, 0.25 h; outline: as §4
Rattus norvegicus [7] = assay: Distribution of Se-75 activity in Liver of female Sprague-Dawley Rat 5 min after iv administration of compound; details: in vivo; outline: as §2
Rattus norvegicus [8] = assay: Distribution of Se-75 activity in Heart of female Sprague-Dawley Rat 120 min after iv administration of compound; details: in vivo, 2 h; outline: as §1
Rattus norvegicus [9] = assay: Tissue radioactivity ratio in adrenal to Kidney 5 min after Intravenous Injection in rats; details: in vivo; outline: as §4
Rattus norvegicus [10] = assay: Distribution of Se-75 activity in Brain of female Sprague-Dawley Rat 240 min after iv administration of compound; details: in vivo, 4 h
Rattus norvegicus [11] = assay: Distribution of Se-75 activity in Heart of female Sprague-Dawley Rat 5 min after iv administration of compound; details: in vivo; outline: as §1
Rattus norvegicus [12] = assay: Distribution of Se-75 activity in Brain of female Sprague-Dawley Rat 60 min after iv administration of compound; details: in vivo, 1 h
Rattus norvegicus [13] = assay: Distribution of Se-75 activity in Brain of female Sprague-Dawley Rat 120 min after iv administration of compound; details: in vivo, 2 h
Rattus norvegicus [14] = assay: Distribution of Se-75 activity in Lung of female Sprague-Dawley Rat 240 min after iv administration of compound; details: in vivo, 4 h; outline: as §2
Rattus norvegicus [15] = assay: Distribution of Se-75 activity in Adrenal of female Sprague-Dawley Rat 120 min after iv administration of compound; details: in vivo, 2 h; outline: as §1
Rattus norvegicus [16] = assay: Tissue radioactivity ratio in adrenal to Liver 60 min after Intravenous Injection in rats; details: in vivo, 1 h; outline: as §4
Rattus norvegicus [17] = assay: Distribution of Se-75 activity in Liver of female Sprague-Dawley Rat 60 min after iv administration of compound; details: in vivo, 1 h; outline: as §2
Rattus norvegicus [18] = assay: Distribution of Se-75 activity in Kidney of female Sprague-Dawley Rat 240 min after iv administration of compound; details: in vivo, 4 h; outline: as §1
Rattus norvegicus [19] = assay: Distribution of Se-75 activity in Adrenal of female Sprague-Dawley Rat 240 min after iv administration of compound; details: in vivo, 4 h; outline: as §1
Rattus norvegicus [20] = assay: Distribution of Se-75 activity in Liver of female Sprague-Dawley Rat 240 min after iv administration of compound; details: in vivo, 4 h; outline: as §2
Rattus norvegicus [21] = assay: Distribution of Se-75 activity in Lung of female Sprague-Dawley Rat 120 min after iv administration of compound; details: in vivo, 2 h; outline: as §2
Rattus norvegicus [22] = assay: Distribution of Se-75 activity in Heart of female Sprague-Dawley Rat 240 min after iv administration of dose 5 uCi/0.2 mL; details: in vivo, 4 h; outline: as §1
Rattus norvegicus [23] = assay: Distribution of Se-75 activity in Kidney of female Sprague-Dawley Rat 120 min after iv administration of compound; details: in vivo, 2 h; outline: as §1
Rattus norvegicus [24] = assay: Distribution of Se-75 activity in Brain of female Sprague-Dawley Rat 5 min after iv administration of compound; details: in vivo
Rattus norvegicus [25] = assay: Distribution of Se-75 activity in Lung of female Sprague-Dawley Rat 120 min after iv administration compound; details: in vivo, 2 h; outline: as §2
Rattus norvegicus [26] = assay: Distribution of Se-75 activity in Heart of female Sprague-Dawley Rat 240 min after iv administration compound; details: in vivo, 4 h; outline: as §1
Rattus norvegicus [27] = assay: Distribution of Se-75 activity in Kidney of female Sprague-Dawley Rat 120 min after iv administration compound; details: in vivo, 2 h; outline: as §1
Rattus norvegicus [28] = assay: Distribution of Se-75 activity in Heart of female Sprague-Dawley Rat 120 min after iv administration compound; details: in vivo, 2 h; outline: as §1
Rattus norvegicus [29] = assay: Distribution of Se-75 activity in Kidney of female Sprague-Dawley Rat 240 min after iv administration compound; details: in vivo, 4 h; outline: as §1
Rattus norvegicus [30] = assay: Distribution of Se-75 activity in Brain of female Sprague-Dawley Rat 120 min after iv administration compound; details: in vivo, 2 h
Rattus norvegicus [31] = assay: Distribution of Se-75 activity in Liver of female Sprague-Dawley Rat 60 min after iv administration of dcompound; details: in vivo, 1 h; outline: as §2
Rattus norvegicus [32] = assay: Distribution of Se-75 activity in Adrenal of female Sprague-Dawley Rat 120 min after iv administration compound; details: in vivo, 2 h; outline: as §1
Rattus norvegicus [33] = assay: Distribution of Se-75 activity in blood of female Sprague-Dawley Rat 120 min after iv administration of compound; details: in vivo, 2 h; outline: as §3
Rattus norvegicus [34] = assay: Distribution of Se-75 activity in Adrenal of female Sprague-Dawley Rat 240 min after iv administration compound; details: in vivo, 4 h; outline: as §1
Rattus norvegicus [35] = assay: Distribution of Se-75 activity in Brain of female Sprague-Dawley Rat 240 min after iv administration compound; details: in vivo, 4 h
Rattus norvegicus [36] = assay: Distribution of Se-75 activity in Lung of female Sprague-Dawley Rat 240 min after iv administration compound; details: in vivo, 4 h; outline: as §2

C[Se+](C)CCc1ccc(O)c(O)c1.[Cl-]
Dose/g (Rattus norvegicus [1]): 0.46% | Dose/g (Rattus norvegicus [2]): 0.35% | Dose/g (Rattus norvegicus [3]): 2% | Dose/g (Rattus norvegicus [4]): 0.08% | Ratio (Rattus norvegicus [5]): 2.56 | Ratio (Rattus norvegicus [6]): 2.9 | Dose/g (Rattus norvegicus [7]): 1.86% | Dose/g (Rattus norvegicus [8]): 0.21% | Ratio (Rattus norvegicus [9]): 0.29 | Dose/g (Rattus norvegicus [10]): 0% | Dose/g (Rattus norvegicus [11]): 2.37% | Dose/g (Rattus norvegicus [12]): 0.01% | Dose/g (Rattus norvegicus [13]): 0% | Dose/g (Rattus norvegicus [14]): 0.09% | Dose/g (Rattus norvegicus [15]): 0.73% | Ratio (Rattus norvegicus [16]): 1.04 | Dose/g (Rattus norvegicus [17]): 0.8% | Dose/g (Rattus norvegicus [18]): 0.18% | Dose/g (Rattus norvegicus [19]): 0.59% | Dose/g (Rattus norvegicus [20]): 0.23% | Dose/g (Rattus norvegicus [21]): 0.2% | Dose/g (Rattus norvegicus [22]): 0.16% | Dose/g (Rattus norvegicus [23]): 0.29% | Dose/g (Rattus norvegicus [24]): 0.02%

COc1ccc(CC[Se+](C)C)cc1OC.[I-]
Dose/g (Rattus norvegicus [25]): 0.19% | Dose/g (Rattus norvegicus [1]): 0.27% | Dose/g (Rattus norvegicus [2]): 0.34% | Dose/g (Rattus norvegicus [3]): 1.93% | Ratio (Rattus norvegicus [5]): 3.55 | Ratio (Rattus norvegicus [6]): 3.39 | Dose/g (Rattus norvegicus [7]): 2.48% | Ratio (Rattus norvegicus [9]): 0.31 | Dose/g (Rattus norvegicus [26]): 0.06% | Dose/g (Rattus norvegicus [27]): 0.33% | Dose/g (Rattus norvegicus [11]): 2.38% | Dose/g (Rattus norvegicus [12]): 0.01% | Dose/g (Rattus norvegicus [28]): 0.17% | Ratio (Rattus norvegicus [16]): 1.14 | Dose/g (Rattus norvegicus [29]): 0.16% | Dose/g (Rattus norvegicus [30]): 0.01% | Dose/g (Rattus norvegicus [31]): 0.62% | Dose/g (Rattus norvegicus [32]): 0.74% | Dose/g (Rattus norvegicus [20]): 0.18% | Dose/g (Rattus norvegicus [33]): 0.08% | Dose/g (Rattus norvegicus [34]): 0.64% | Dose/g (Rattus norvegicus [24]): 0.03% | Dose/g (Rattus norvegicus [35]): 0% | Dose/g (Rattus norvegicus [36]): 0.07%
